Screening results (PubChem BioAssay)
PRMT1 FP inh: blocks human protein arginine methyltransferase 1; Q99873; recombinant PRMT1, activity-based probe fluorescence polarization; inhibition, % at 2.79 µM; 370,000 tested, 1.3% active;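 active means inhibition above about 21% made by adding two undisclosed values, limit read from the data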
Target sequence (Q99873 whole entry, looked up): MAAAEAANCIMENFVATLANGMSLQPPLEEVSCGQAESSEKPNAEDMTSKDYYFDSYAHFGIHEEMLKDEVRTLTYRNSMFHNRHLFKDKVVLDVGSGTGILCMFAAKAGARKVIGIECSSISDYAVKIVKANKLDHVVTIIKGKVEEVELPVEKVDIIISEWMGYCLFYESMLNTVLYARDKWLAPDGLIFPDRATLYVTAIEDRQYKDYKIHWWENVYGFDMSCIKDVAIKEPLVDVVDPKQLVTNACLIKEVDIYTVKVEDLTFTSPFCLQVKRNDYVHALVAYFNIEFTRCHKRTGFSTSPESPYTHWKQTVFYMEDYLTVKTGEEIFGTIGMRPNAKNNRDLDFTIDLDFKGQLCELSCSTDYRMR
SIAE primary: human SIAE inhibition, primary screen. Q9HAT2. inhibition, % at 9.66 µM. AID 1053197. SIAE FP-Rh probe binding, fluorescence polarization. 370,000 tested, 0.69% active;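 active means inhibition above a cutoff: mean of compounds within the control limits plus 3 SD of those, cut at about 17% in these data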;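 further: 0% = plate median of compound wells and 100% = probe without SIAE protein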
mABHD4 FP: ABHD4 (mouse) inhibition, primary FP screen; Q8VD66; purified mABHD4, FP-Rh probe fluorescence polarization; inhibition, % at 8.92 µM; 370,000 tested, 0.54% active; AID 720543;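 active means inhibition exceeding the mean over every tested compound plus 3 SD, cut at about 30% in these data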;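 further: 0% = plate median of compound wells and 100% = S159A mutant with DMSO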
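Assay system: mouse ABHD4 enzyme, wild type / Also added: fluorescent activity-based probe FP-Rh / Doses: single nominal dose of 8.92 µM, 0.89% DMSO final / Timing: 45 min compound pre-incubation plus 60 min probe step, 25 °C / Signal: FP readout, ex 525 nm / em 598 nm / Control set: S159A mutant/DMSO as 100%, compound-well median as 0%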
rCAG RNA binder: binds r(CAG) RNA repeats. r(CAG) RNA repeat, TO-PRO-1 dye displacement fluorescence. inhibition, % at 3 µM. 370,000 tested, 1.3% active;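 active means inhibition above the plate cutoff, the mean of all test compounds on that plate plus 3 SD, cut at about 35% in these data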;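 further: 0% = DMSO alone and 100% = 100 µM mitoxantrone as full dye displacement; higher means more dye released from RNA so lower well fluorescence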
TCR-CD3 inh: human TCR-CD3 binding inhibition; TAMRA-labeled TCR probe fluorescence, biochemical; inhibition, % at 9.4 µM; 360,000 tested, 0.37% active; in the data active means inhibition above about 19%;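 further: recombinant mutant TCR 2C K166C tagged with TAMRA read by polarization; 0% = receptor in buffer alone and 100% = receptor with positive control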
rCAG binder conf: r(CAG) RNA repeat binding, confirmation; shares compounds with rCAG RNA binder; TO-PRO-1 dye displacement fluorescence; inhibition, % at 3 µM; 4,300 tested, 70% active; AID 652065;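 active means inhibition above a per-plate cutoff, the mean inhibition of sample wells plus 3 SD, cut at about 35% in these data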;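 further: loss of TO-PRO-1 fluorescence as compound displaces dye from 1x1 AA loop RNA; 0% = DMSO only wells and 100% = 100 µM mitoxantrone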
DNA CAG counter: disrupts DNA CAG TO-PRO-1 complex, flagging rCAG hits; shares compounds with rCAG RNA binder; d(CAG) DNA oligo TO-PRO-1 dye displacement, fluorescence; inhibition, % at 3 µM; 4,300 tested, 94% active;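 active means inhibition above its plate's cutoff, the mean test-well inhibition plus 3 SD, cut at about 4.8% in these data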;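 further: 0% = DNA dye mix with DMSO and 100% = 100 µM mitoxantrone; hits displace the dye from DNA and so lower well fluorescence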
dCAG dye DR: DNA CAG dye complex inhibition, dose response counter-screen | shares compounds with rCAG RNA binder | DNA CAG/GTC duplex TO-PRO-1 dye displacement fluorescence | IC50, µM | 250 tested, 20% active; in the data active means IC50 below about 10 µM
PRMT1 confirm: PRMT1 (human) inhibition, FP confirmation; shares compounds with PRMT1 FP inh; recombinant His-PRMT1, activity-based probe fluorescence polarization; inhibition, % at 2.79 µM; 3,300 tested, 42% active;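 active means mean inhibition across replicates above the hit cutoff derived for the earlier primary screen, cut at about 22% in these data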
ABHD4 confirm: ABHD4 (mouse) inhibition, FP confirmation | shares compounds with mABHD4 FP | purified mABHD4, FP-Rh probe fluorescence polarization | inhibition, % at 8.92 µM | 1,800 tested, 55% active;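 active means mean inhibition across replicates above the hit cutoff set in the primary screen, cut at about 30% in these data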;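 further: 0% = wild-type ABHD4 with DMSO and 100% = catalytically dead S159A mutant with DMSO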
Numbers without * were called inactive; i = inactive; . = not tested or not shown. This is a sample that favours compounds with a hit; in the whole collection about 3.3% have one here.

SMILES	PRMT1 FP inh	SIAE primary	mABHD4 FP	rCAG RNA binder	TCR-CD3 inh	rCAG binder conf	DNA CAG counter	ABHD4 confirm	others
Cc1ccc(C)c(/C=C/C(=O)c2ccccc(=O)c2O)c1	15	11	38*	39*	11	23	10*	24
CCOc1ccc(S(=O)(=O)Nc2cc(SCC(=O)O)c(O)c3ccccc23)cc1	65*	6	43*	36*	0	60*	24*	45*	PRMT1 confirm=93*
O=C(CSc1nnc(-c2cccnc2)n1-c1ccccc1)c1ccccc1Cl	5	6	1	10	.	.	.	.
Cc1ccc(CNC(=O)c2ccc3c(=O)[nH]c4c(C(=O)NCC5CCCO5)sc(=S)n4c3c2)cc1 (stereo unspecified)	3	10	33*	61*	6	92*	74*	41*
C=CCOc1ccc(C(c2c(C(=O)O)[nH]c3ccccc23)c2c(C(=O)O)[nH]c3ccccc23)cc1	3	2	55*	92*	5	82*	51*	53*
CCOC(=O)C1=C(N)n2c(s/c(=C/c3ccco3)c2=O)=C(C(=O)OC)C1c1ccco1 (stereo unspecified)	36*	8	39*	57*	3	24	14*	-7	PRMT1 confirm=-1
Cc1ccc(-c2cc(C(=O)Nc3ccccn3)c3ccccc3n2)o1	19	-10	5	17	13	.	.	.
COC(=O)[C@]12C[C@H](CC(=O)N3CCC(c4ccccc4)CC3)C(=O)N(Cc3ccco3)C1=C[C@H](C1CCCC1)O[C@@H]2C	1	12	1	4	.	.	.	.
O=C(O)c1ccc(N/N=C/c2cn(Cc3ccc(F)cc3)c3ccccc23)cc1	18	10	50*	81*	6	75*	35*	55*
CC(C(=O)O)N1C(=O)/C(=C/C=C/c2ccco2)SC1=S (stereo unspecified)	56*	5	37*	83*	2	79*	41*	15
Cc1ccccc1Cn1cc(CN2[C@@H](C)COc3cc(Br)ccc3S2(=O)=O)nn1	-3	4	-3	0	.	.	.	.
C/C(=N\Nc1nc2ccccc2s1)c1ccc(Br)s1	2	5	33*	35*	4	17	8.7*	6
CN[C@H]1C[C@H]2c3[nH]c4cccc(-c5cccc(F)c5)c4c3CCN2C(=O)[C@H]1[C@H](C)O	2	5	5	8	.	.	.	.
CCOC(=O)C1=C[C@@H](C(C)(C)C)N(S(=O)(=O)c2ccc(C)cc2)[C@H]1c1ccccc1	-2	-4	-14	2	-3	.	.	.
N#CC1=C(N)n2c(s/c(=C\c3ccco3)c2=O)=C(C#N)C1c1ccco1 (stereo unspecified)	41*	6	32*	54*	7	38*	18*	-20	dCAG dye DR=i;PRMT1 confirm=17
O=C(O)c1[nH]c2ccccc2c1C(c1ccccc1)c1c(C(=O)O)[nH]c2ccccc12	1	7	32*	70*	9	47*	15*	38*
O=C(COC(=O)c1ccccc1)Nc1ncc([N+](=O)[O-])s1	25*	-9	39*	60*	9	70*	37*	41*
CN(C)Cc1c(O)ccc2ccccc12	-1	-2	-22	16	2	.	.	.
S=C(Nc1ccccc1I)OC1CCC12CCC(c1ccccc1)CC2 (stereo unspecified)	-5	-1	0	.	.	.	.	.
Cc1ccc(S(=O)(=O)/N=C2\C=C(Nc3cccc(C(=O)O)c3)C(=O)c3ccccc32)cc1	2	4	33*	47*	0	16	4.7*	62*
COc1cc(/C=C2\S/C(=N/S(=O)(=O)c3ccc(C)cc3)NC2=O)c([N+](=O)[O-])cc1OC	27*	-21	10	86*	9	84*	51*	.	PRMT1 confirm=2
CCn1c(SCC(=O)Nc2ccc(C(C)C)cc2)nnc1-c1ccc(C(C)(C)C)cc1	3	2	6	0	.	.	.	.
Cc1ccc(S(=O)(=O)/N=C2\C=C(NS(=O)(=O)c3ccccc3)C(=O)c3ccccc32)c(C)c1	1	7	50*	54*	-3	86*	58*	36*
CC1(C(=O)NS(=O)(=O)Cc2ccccc2)CCN1C(=O)Cc1ccccc1 (stereo unspecified)	3	-1	1	1	-7	.	.	.
O=C(CCc1ccccc1)N[C@H]1[C@H](OC(=O)c2cnccn2)CCC[C@@]12C(=O)N(Cc1ccccc1)c1ccccc12	-2	4	-1	2	.	.	.	.
SMILES	PRMT1 FP inh	SIAE primary	mABHD4 FP	rCAG RNA binder	TCR-CD3 inh	rCAG binder conf	DNA CAG counter	ABHD4 confirm	others
COC(=O)[C@]12C[C@H](CC(=O)NCCc3ccccc3OC)C(=O)N(Cc3ccco3)C1=C[C@H](COCc1ccccc1)O[C@@H]2C	5	8	-1	7	.	.	.	.
Cc1ccc(S(=O)(=O)/N=C2\C=C(Nc3cccc(C(=O)O)c3)C(=O)c3ccccc32)c(C)c1	1	16	47*	76*	0	83*	50*	101*
C=CCSC1=N/C(=C\C=C\c2ccco2)C(=O)S1	44*	13	64*	58*	16	45*	21*	7	dCAG dye DR=i
COc1ccc(CSc2nc3ccccc3[nH]2)cc1	1	12	-7	4	1	.	.	.
O=C(O)COc1ccccc1/C=N/NC(=O)c1cc(-c2ccccc2)nc2ccccc12	0	-7	-11	34	-2	.	.	.
C=CCOc1ccc(C2NC(=S)NC3=C2CCc2ccccc23)cc1 (stereo unspecified)	5	-1	2	3	2	.	.	.
Cc1ccc(C)c(N2CCN(C(=O)c3ccc4nc(-c5ccco5)c(-c5ccco5)nc4c3)CC2)c1	44*	14	42*	29	17	.	.	-1	PRMT1 confirm=19
CCCCN1Cc2c(nc3cc(-c4ccco4)[nH]n3c2=O)C1=O	56*	-1	35*	66*	-1	9	2	1	PRMT1 confirm=18
COCCN=C1S/C(=C\c2cc(C)n(-c3ccc(F)cc3F)c2C)C(=O)N1C	18	-30	-7	.	.	.	.	.
CC(C)C[C@H]1COc2cc(N3CCCC3)ccc2S(=O)(=O)N1C	-4	-5	9	0	.	.	.	.
CC(C)C[C@H](NC1(C(=O)NC2CCCCC2)CCN(C(=O)OC(C)(C)C)CC1)C(=O)NCCc1c[nH]c2ccccc12	4	8	7	.	.	.	.	.
